# Data reported in ChEMBL document CHEMBL1142008, “Discovery and investigation of a novel class of thiophene-derived antagonists of the human glucagon receptor” (Bioorg Med Chem Lett, 2005).
# Experiments:
# [1] = target: T1, Glucagon receptor (Homo sapiens, UniProt P47871); test: Inhibitory concentration towards binding of [125I]glucagon to the human glucagon receptor expressed in CHO cells; format: cell-based
# [2] = Maximum plasma concentration measured in mouse after peroral administration of 2 mg/kg; format: ADME, organism-based; parameters: dose 2 mg/kg, route oral; settings: po
# Summary of the method: (§1)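 Mouse PK, n = 3 mice per route. Dosed both IV and PO: 1.0 mg/kg IV / 2.0 mg/kg PO for one compound, 5.0 mg/kg IV / 10.0 mg/kg PO for others. Plasma clearance, Vdss, t1/2, Cmax, dose-normalized oral AUC and F% derived.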
# [3] = Maximum plasma concentration measured in mouse after intravenous administration of 1 mg/kg; format: ADME, organism-based; parameters: dose 1 mg/kg, route intravenous; summary of the method: as §1
# [4] = Half life measured in mouse after intravenous administration of 1 mg/kg; format: ADME, organism-based; parameters: dose 1 mg/kg, route intravenous; settings: in vivo; summary of the method: as §1
# [5] = Plasma clearance measured in mouse after peroral administration of 2 mg/kg; n = 3; format: ADME, organism-based; parameters: dose 2 mg/kg, route oral; settings: in vivo, po; summary of the method: as §1
# [6] = Plasma clearance measured in mouse after intravenous administration of 1 mg/kg; n = 3; format: ADME, organism-based; parameters: dose 1 mg/kg, route intravenous; settings: in vivo; summary of the method: as §1
# [7] = Steady state volume distribution measured in mouse after peroral administration of 2 mg/kg; format: ADME, organism-based; parameters: dose 2 mg/kg, route oral; settings: in vivo, po; summary of the method: as §1
# [8] = Steady state volume distribution measured in mouse after intravenous administration of 1 mg/kg; format: ADME, organism-based; parameters: dose 1 mg/kg, route intravenous; settings: in vivo, read-out: Vdss; summary of the method: as §1
# [9] = Oral bioavailability in mouse (dose 2 mg/kg); format: ADME, organism-based; settings: in vivo; summary of the method: as §1
# [10] = Bioavailability in mouse (dose 1 mg/kg i.v.); format: ADME, organism-based; settings: in vivo, iv; summary of the method: as §1
# [11] = Half life measured in mouse after peroral administration of 2 mg/kg; format: ADME, organism-based; parameters: dose 2 mg/kg, route oral; settings: in vivo, po; summary of the method: as §1
# [12] = target: T1, Glucagon receptor; test: Inhibition of glucagon induced cAMP accumulation in human glucagon receptor transfected CHO cells; format: functional, cell-based
# Summary of the method: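 Functional antagonism in CHO cells transfected with human glucagon receptor. Read-out is inhibition of glucagon-induced cAMP accumulation. Mean of at least two experiments, SD <50% of mean.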
# [13] = Maximum plasma concentration measured in mouse after oral administration of 2 mg/kg
# [14] = target: T1, Glucagon receptor; test: Percent inhibition of glucagon induced cAMP accumulation in human glucagon receptor transfected CHO cells at a compound concentration of 10 uM; format: functional, cell-based
# Summary of the method: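 Functional antagonism in CHO cells transfected with human glucagon receptor. Read-out is inhibition of glucagon-induced cAMP accumulation. Reported as IC50, or as percent inhibition at 10 µM compound. Mean of at least two experiments, SD <50% of mean.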
# T1 sequence (P47871 whole entry): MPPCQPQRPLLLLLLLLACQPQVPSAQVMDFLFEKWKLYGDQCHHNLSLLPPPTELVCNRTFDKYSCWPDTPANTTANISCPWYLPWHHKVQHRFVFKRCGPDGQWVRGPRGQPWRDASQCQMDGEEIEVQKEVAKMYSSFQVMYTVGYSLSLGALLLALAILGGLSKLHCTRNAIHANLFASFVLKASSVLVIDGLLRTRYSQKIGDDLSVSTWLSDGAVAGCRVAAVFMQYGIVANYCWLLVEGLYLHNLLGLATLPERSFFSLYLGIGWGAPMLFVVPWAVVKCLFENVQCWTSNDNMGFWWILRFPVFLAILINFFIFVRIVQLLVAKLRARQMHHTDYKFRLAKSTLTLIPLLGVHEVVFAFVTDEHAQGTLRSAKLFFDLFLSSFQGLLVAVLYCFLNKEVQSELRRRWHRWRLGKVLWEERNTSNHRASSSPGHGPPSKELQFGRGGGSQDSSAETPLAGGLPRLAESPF
smiles,measurement,setting,value
CCC(CC)C(=O)Nc1sc(-c2nc(Cc3ccc(Cl)cc3Cl)no2)c(C)c1C#N,IC50,[1],89 nM
same,Cmax,[2],800 nM
same,Cmax,[3],800 nM
same,half-life,[4],5.1 h
same,Clp,[5],23 mL/min/kg
same,Clp,[6],23 mL/min/kg
same,Vdss,[7],8.7 L/kg
same,Vd,[8],8.7 L/kg
same,bioavailability,[9],36%
same,bioavailability,[10],36%
same,half-life,[11],5.1 h
same,IC50,[12],34 nM
CCC(CC)C(=O)Nc1sc2c(c1C#N)CCC(C(C)(C)CC)C2 (stereo unspecified),IC50,[1],181 nM
same,IC50,[12],129 nM
CCC(CC)C(=O)Nc1sc2c(c1C#N)CCC(N(C)Cc1ccccc1)C2 (stereo unspecified),IC50,[1],3820 nM
"CCC(CC)C(=O)Nc1sc2c(c1C#N)CCC(N(C)C1CCCc3ccccc31)C2 (single isomer, unassigned; form 2)",IC50,[1],118 nM
same,IC50,[12],59 nM
CCC(CC)C(=O)Nc1sc2c(c1C#N)CCC(N(C)Cc1ccc(Cl)cc1Cl)C2 (stereo unspecified),IC50,[1],92 nM
same,Cmax,[2],80 nM
same,half-life,[4],1.9 h
same,Clp,[5],50 mL/min/kg
same,Clp,[6],50 mL/min/kg
same,Vdss,[7],3.4 L/kg
same,Vd,[8],3.4 L/kg
same,bioavailability,[9],9.2%
same,bioavailability,[10],9.2%
same,half-life,[11],1.9 h
same,IC50,[12],63 nM
same,Cmax,[13],80 nM
CCC(CC)C(=O)Nc1sc(-c2nc(CC(C)C)no2)c(C)c1C#N,IC50,[1],368 nM
same,Cmax,[2],800 nM
same,Cmax,[3],800 nM
same,half-life,[4],2.7 h
same,Clp,[5],84 mL/min/kg
same,Clp,[6],84 mL/min/kg
same,Vdss,[7],16 L/kg
same,Vd,[8],16 L/kg
same,bioavailability,[9],39%
same,bioavailability,[10],39%
same,half-life,[11],2.7 h
same,IC50,[12],185 nM
CCC(C)(C)C1CCc2c(sc(NC(=O)c3ccc(Br)cc3)c2C#N)C1 (stereo unspecified),IC50,[1],> 20000 nM
CCC(CC)C(=O)Nc1sc(-c2nnc(CC(C)C)o2)c(C)c1C#N,IC50,[1],3210 nM
CCC(CC)C(=O)Nc1sc2c(c1C(N)=O)CCC(C(C)(C)CC)C2 (stereo unspecified),IC50,[1],870 nM
same,inhibition,[14],38%
CCC(CC)C(=O)Nc1sc2c(c1C#N)CCC(N(Cc1ccc(Cl)cc1Cl)C(C)C)C2 (stereo unspecified),IC50,[1],129 nM
same,IC50,[12],59 nM
"CCC(CC)C(=O)Nc1sc2c(c1C#N)CCC(N(C)C1CCCc3ccccc31)C2 (single isomer, unassigned; form 1)",IC50,[1],139 nM
same,IC50,[12],158 nM
CCC(CC)C(=O)Nc1sc(C(=O)N(Cc2ccc(Cl)cc2Cl)C(C)C)c(C)c1C#N,IC50,[1],153 nM
same,IC50,[12],41 nM
